Results of several laboratories.
Protocols differ between the studies behind these lines.
Target: Dual specificity tyrosine-phosphorylation-regulated kinase 2 (DYRK2, Homo sapiens, UniProt Q92630)
Observed: enzyme activity
Action: inhibitor
Sequence (Q92630 1-601, as in one of the studies): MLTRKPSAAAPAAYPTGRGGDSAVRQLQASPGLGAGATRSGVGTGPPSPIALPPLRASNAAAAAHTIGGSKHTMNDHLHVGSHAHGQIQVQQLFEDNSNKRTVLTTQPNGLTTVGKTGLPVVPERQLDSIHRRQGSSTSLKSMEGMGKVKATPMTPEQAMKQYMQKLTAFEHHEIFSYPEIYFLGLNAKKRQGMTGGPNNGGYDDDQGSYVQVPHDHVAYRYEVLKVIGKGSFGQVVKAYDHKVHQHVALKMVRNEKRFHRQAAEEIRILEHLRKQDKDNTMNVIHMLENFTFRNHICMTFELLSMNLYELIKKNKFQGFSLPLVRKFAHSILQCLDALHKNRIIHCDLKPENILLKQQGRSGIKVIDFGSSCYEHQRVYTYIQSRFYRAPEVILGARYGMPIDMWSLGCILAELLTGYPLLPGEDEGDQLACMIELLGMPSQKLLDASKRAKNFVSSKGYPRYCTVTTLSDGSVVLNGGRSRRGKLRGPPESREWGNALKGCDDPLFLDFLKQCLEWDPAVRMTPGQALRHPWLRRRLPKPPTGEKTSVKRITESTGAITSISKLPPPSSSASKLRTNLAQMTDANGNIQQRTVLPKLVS

technique	concentration	remaining activity [%]	Compound
	5 µM	88.2	O=C(Nc1cnn(-c2csc(C(=O)NC3COC3)c2)c1)Nc1ccccc1Cl
	10 µM	79	Cn1c(=O)n(-c2ccc(C(C)(C)C#N)cc2)c2c3cc(-c4cnc5ccccc5c4)ccc3ncc21
radiometric	1 µM	45	O=C(O)c1ccc2c(c1)nc(Nc1ccccc1)c1ccncc12
	10 µM	90	CC(C)(C)C(=O)c1sc(NC2CCCCC2)nc1N
radiometric	1 µM	11	O=C(O)c1ccc2c(c1)nc(Nc1ccc(Cl)cc1)c1ccncc12
radiometric	1 µM	30	Cc1cnc(NC2CCOCC2)nc1-n1cnc(C(=O)NC(CN)c2cc(F)cc(Cl)c2)c1 (stereo not drawn)
radiometric	10 µM	100	COc1cc(Nc2cnc(C#N)c(O[C@H](C)CN(C)C)n2)ncc1-c1cnn(C)c1
radiometric	1 µM	9	O=C(O)c1ccc2c(c1)nc(NCCc1ccccc1)c1ccncc12
	5 µM	93.6	O=C(Nc1cnn(-c2csc(C(=O)NC3COC3)c2)c1)Nc1c(F)cccc1Cl
	1 µM	59.7	CC(C)(O)[C@H]1CC[C@H](Nc2ccc3ncc(-c4cccc(C(F)(F)F)c4)n3n2)CC1
	10 µM	79	Nc1nc(Nc2ccccc2)sc1C(=O)c1c(F)cccc1F
radiometric	1 µM	94	CC(C)(C)c1nc2c(s1)c1nc(N)ncc1c1ccc(NS(=O)(=O)c3c(F)cccc3F)c(F)c12
